The source of these data is ChEMBL document CHEMBL1764958, “Synthesis and biological evaluation of 3,7-diazabicyclo[4.3.0]nonan-8-ones as potential nootropic and analgesic drugs” (2011).

Calls of active or inactive are those of the source. The calls are words filed in the database; no cut-off is given here.

The subject of assay [1] is Mus musculus. Nature of the assay: Antiamnesic activity in ip dosed mouse assessed as reversal of scopolamine-induced amnesia after 20 mins by passive-avoidance test. The settings on record: for minimal effective dose: Mus musculus, ip, 20 min, read-out: MED. The class given is functional.
Assay [2] has as its system Mus musculus. The assay is described as follows: Antiamnesic activity in mouse assessed as reversal of scopolamine-induced amnesia at 10 mg/kg, ip after 20 mins by passive-avoidance test. The assay is classed as functional, organism-based. Also noted: dose 10 mg/kg. A digest of the protocol:
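Mice; compounds dissolved in saline, given ip 20 min before the training session of the passive-avoidance test. Scopolamine injected immediately after punishment. Doses tested up to 10 mg/kg; activity read as reversal of scopolamine-induced amnesia at retention. Each value is the mean of 8-18 mice, compared against scopolamine-treated mice.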

Assay [3] relates to Rattus norvegicus. The assay is described as follows: Antihyperalgesic activity in rat assessed as reversal of oxaliplatin-induced mechanical hyperalgesia at 10 mg.kg, ip by paw pressure test. The assay is classed as functional, organism-based. A digest of the protocol:
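Rats received oxaliplatin 2.4 mg/kg ip on 5 consecutive days each week, for 15 injections totalling 36 mg/kg. Mechanical hyperalgesia was then measured by the paw-pressure test after a single ip dose of 10 mg/kg. Pregabalin 30 mg/kg po served as reference.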

Assay [4] has as its system Rattus norvegicus. The assay is described as follows: Antihyperalgesic activity in rat assessed as reversal of oxaliplatin-induced mechanical hyperalgesia at 50 to 100 mg.kg, iv by paw pressure test. The assay is classed as functional.
The species named for assay [5] is Mus musculus. Nature of the assay: Antihyperalgesic activity against thermal hyperalgesia in saline treated mouse diabetic neuropathy model assessed as licking latency time after 30 mins by hot plate test (reference value: 18 +/- 1.5 sec).
The species entered for assay [6] is Mus musculus. Nature of the assay: Antihyperalgesic activity against thermal hyperalgesia in saline treated mouse diabetic neuropathy model assessed as licking latency time after 15 mins by hot plate test (reference value: 18.1 +/- 1.1 sec).
The species entered for assay [7] is Mus musculus. Nature of the assay: Antihyperalgesic activity against thermal hyperalgesia in saline treated mouse diabetic neuropathy model assessed as licking latency time after 45 mins by hot plate test (reference value: 17.8 +/- 1.5 sec).
For assay [8], the species on record is Mus musculus. The assay is described as follows: Antihyperalgesic activity against thermal hyperalgesia in saline treated mouse diabetic neuropathy model assessed as licking latency time after 60 mins by hot plate test (reference value: 18.4 +/- 1.6 sec).
The species entered for assay [9] is Mus musculus. The assay is described as follows: Antihyperalgesic activity against streptozotocin-induced thermal hyperalgesia in mouse diabetic neuropathy model assessed as licking latency time after 15 mins by hot plate test (reference value: 9.4 +/- 1.3 sec).
Assay [10] is filed under the species Mus musculus. The assay is described as follows: Antihyperalgesic activity against streptozotocin-induced thermal hyperalgesia in mouse diabetic neuropathy model assessed as licking latency time after 45 mins by hot plate test (reference value: 9.3 +/- 1.2 sec).
Assay [11] is filed under the species Mus musculus. The assay is described as follows: Antihyperalgesic activity against streptozotocin-induced thermal hyperalgesia in mouse diabetic neuropathy model assessed as licking latency time after 30 mins by hot plate test (reference value: 10.1 +/- 0.8 sec).
Assay [12] is filed under the species Mus musculus. Nature of the assay: Antihyperalgesic activity against streptozotocin-induced thermal hyperalgesia in mouse diabetic neuropathy model assessed as licking latency time after 60 mins by hot plate test (reference value: 10.4 +/- 1.2 sec).

As for `CC(=O)NC1CCN(S(=O)(=O)C(C)C)CC1`, the minimal effective dose with Mus musculus [1] was found to be 1 mg/kg. In the case of `CC(=O)NC1CCN(C(=O)c2ccccc2)CC1`, the minimal effective dose with Mus musculus [1] was 10 mg/kg. With `CC(C)S(=O)(=O)N1CC[C@@H]2NC(=O)C[C@@H]2C1`, the result in the assay on Mus musculus [2] was inactive. For the compound `O=C1CC2CN(S(=O)(=O)c3ccc(F)cc3)CCC2N1` (racemic; form 1), in the assay with Rattus norvegicus [3], the outcome was Active.

Turning to `O=C1CC2CN(S(=O)(=O)c3ccc(F)cc3)CCC2N1` (racemic; form 2), the outcome in the assay on Rattus norvegicus [3] was Active.

Consider `O=C1C[C@@H]2CN(S(=O)(=O)c3ccc(F)cc3)CC[C@@H]2N1` (relative stereo), for which the MED with Mus musculus [1] stood at 0.1 mg/kg. As for `O=C1C[C@@H]2CN(C(=O)c3ccccc3)CC[C@@H]2N1` (relative stereo), the minimal effective dose with Mus musculus [1] is 3 mg/kg. With `O=C1C[C@H]2CN(S(=O)(=O)c3ccc(F)cc3)CC[C@@H]2N1` (relative stereo), in the assay with Mus musculus [1], the MED is 1 mg/kg.

`O=C1C[C@H]2CN(C(=O)c3ccccc3)CC[C@@H]2N1` (relative stereo): the minimal effective dose with Mus musculus [1] turned out to be 3 mg/kg. As to `CC(C)S(=O)(=O)N1CC[C@@H]2NC(=O)C[C@H]2C1` (relative stereo), the minimal effective dose with Mus musculus [1] is 10 mg/kg. Consider `O=C1C[C@@H]2CN(S(=O)(=O)c3ccc(F)cc3)CC[C@@H]2N1` (stereo in doubt; (+)-4), for which the Activity in the assay on Rattus norvegicus [4] was 75%. As for `O=C1C[C@@H]2CN(S(=O)(=O)c3ccc(F)cc3)CC[C@@H]2N1` (stereo in doubt; (-)-4), the minimal effective dose in the assay with Mus musculus [1] is 0.1 mg/kg.

In the case of `O=C1C[C@H]2CN(S(=O)(=O)c3ccc(F)cc3)CC[C@@H]2N1` (stereo in doubt; (-)-7), the minimal effective dose in the assay on Mus musculus [1] worked out at 1 mg/kg. Regarding `O=C1O[C@H]([C@@H](O)CO)C(O)=C1O` [ASCORBIC ACID], the Activity with Rattus norvegicus [4] was 50%. For `O=C(O)CCCCC1CCSS1` (stereo not drawn) [LIPOIC ACID, ALPHA], the Activity with Rattus norvegicus [4] worked out at 50%. As to `NC(=O)CN1CCCC1=O` [PIRACETAM], the minimal effective dose in the assay on Mus musculus [1] came out at 30 mg/kg.

`CC(=O)NC1CCN(S(=O)(=O)c2ccc(F)cc2)CC1` [SAPUNIFIRAM]: the minimal effective dose in the assay on Mus musculus [1] was found to be 0.01 mg/kg. In addition, the result in the assay on Rattus norvegicus [3] was inactive. Further, the Time in the assay listed under Mus musculus [5] came to 15.7 s; in the assay filed under Mus musculus [6], 16.5 s; in the assay filed under Mus musculus [7] it was 16.3 s; in the assay filed under Mus musculus [8], 15.6 s; in the assay filed under Mus musculus [9] it was 15.6 s; in the assay listed under Mus musculus [10] it was 10.4 s. Further, the Time in the assay filed under Mus musculus [11] stood at 12.4 s; in the assay listed under Mus musculus [12] it was 11.2 s.
